Usually inhibition stands for how much of the control response was suppressed. Higher therefore signals strong suppression.

Each structure is given as a SMILES string.

Assay [1] addresses T1, Aromatase (Homo sapiens, UniProt P11511).
T1 sequence (P11511 whole entry): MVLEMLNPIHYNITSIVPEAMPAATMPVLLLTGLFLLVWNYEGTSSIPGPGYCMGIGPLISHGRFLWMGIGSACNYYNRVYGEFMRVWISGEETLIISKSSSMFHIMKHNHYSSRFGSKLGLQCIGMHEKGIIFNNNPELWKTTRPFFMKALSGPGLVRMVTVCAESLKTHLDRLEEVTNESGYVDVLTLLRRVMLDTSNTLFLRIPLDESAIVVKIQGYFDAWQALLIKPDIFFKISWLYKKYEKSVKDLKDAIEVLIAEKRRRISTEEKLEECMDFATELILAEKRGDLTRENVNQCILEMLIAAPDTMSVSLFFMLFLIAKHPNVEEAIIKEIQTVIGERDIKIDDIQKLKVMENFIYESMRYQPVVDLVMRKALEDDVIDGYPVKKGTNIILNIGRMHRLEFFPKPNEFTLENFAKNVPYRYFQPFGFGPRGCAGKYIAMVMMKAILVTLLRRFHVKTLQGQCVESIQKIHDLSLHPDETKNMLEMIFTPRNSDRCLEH
Description: Inhibition of Cytochrome P450 19A1 at 0.25 uM. The method, boiled down: (§1)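 Aromatase source was lyophilized human placental microsomes, measured by tritiated water release. The substrate was 0.25 μM [1-³H]androstenedione (83% of the tritium in the β position), about 5 times the Km for this enzyme preparation. Inhibitor was tested at 0.25 μM or 1.25 μM with buffer and cofactors for 15 min. Ethyl acetate stopped the reaction.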

Assay [2] concerns the target T1, Aromatase. The assay is described as follows: Inhibition of Cytochrome P450 19A1 at 1.25 uM. In a few lines: as §1

In the case of `C[C@]12CCC(=O)C=C1C[C@@H](Sc1ccc(F)cc1)[C@@H]1[C@@H]2CC[C@]2(C)C(=O)CC[C@@H]12`, 0.25 µM produced 55.3% inhibition on Aromatase [1]. The molecule also returned an inhibition at 1.25 µM on Aromatase [2] of 74.1%.

Consider `CCN(CC)c1ccc(S[C@@H]2CC3=CC(=O)CC[C@]3(C)[C@H]3CC[C@]4(C)C(=O)CC[C@H]4[C@H]23)cc1`, for which 0.25 µM produced 11.7% inhibition against Aromatase [1]. The same molecule returned an inhibition at 1.25 µM on Aromatase [2] of 53.2%.

As to `Cc1ccc(S[C@@H]2CC3=CC(=O)CC[C@]3(C)[C@H]3CC[C@]4(C)C(=O)CC[C@H]4[C@H]23)cc1`, testing at 0.25 µM on Aromatase [1] gave an inhibition of 7.83%. The inhibition at 1.25 µM on Aromatase [2] is 24.9%.

On Aromatase [1], `CC(=O)c1ccc(S[C@@H]2CC3=CC(=O)CC[C@]3(C)[C@H]3CC[C@]4(C)C(=O)CC[C@H]4[C@H]23)cc1` returned an inhibition at 0.25 µM of 55.7%. This molecule came in with an inhibition at 1.25 µM on Aromatase [2] of 84.4%.

At Aromatase [1], `C[C@]12CCC(=O)C=C1C[C@@H](SCc1ccccc1)[C@@H]1[C@@H]2CC[C@]2(C)C(=O)CC[C@@H]12` registered an inhibition at 0.25 µM of 33.5%. The same molecule returned an inhibition at 1.25 µM against Aromatase [2] of 69.8%.

For the molecule `C[C@]12CCC(=O)C=C1C[C@@H](Sc1ccccc1)[C@@H]1[C@@H]2CC[C@]2(C)C(=O)CC[C@@H]12`, at Aromatase [1], the inhibition at 0.25 µM came out at 62.7%. The molecule further showed an inhibition at 1.25 µM against Aromatase [2] of 66.8%.

As for `C[C@]12CCC(=O)C=C1C[C@@H](Sc1ccc(N)cc1)[C@@H]1[C@@H]2CC[C@]2(C)C(=O)CC[C@@H]12`, testing at 0.25 µM on Aromatase [1] gave an inhibition of 51.6%. At Aromatase [2], this molecule displayed an inhibition at 1.25 µM of 85%.

Regarding `COc1ccc(S[C@@H]2CC3=CC(=O)CC[C@]3(C)[C@H]3CC[C@]4(C)C(=O)CC[C@H]4[C@H]23)cc1`, at 0.25 µM the inhibition at Aromatase [1] was 7.93%. In addition, testing at 1.25 µM on Aromatase [2] gave an inhibition of 36.7%.

The molecule `C[C@]12CCC(=O)C=C1C[C@@H](Sc1ccc(Cl)cc1)[C@@H]1[C@@H]2CC[C@]2(C)C(=O)CC[C@@H]12` came in with an inhibition at 0.25 µM against Aromatase [1] of 56.5%. This molecule had an inhibition at 1.25 µM on Aromatase [2] of 83.4%.

As to `C[C@]12CCC(=O)C=C1C[C@@H](SC1CCCCC1)[C@@H]1[C@@H]2CC[C@]2(C)C(=O)CC[C@@H]12`, at Aromatase [1], the inhibition at 0.25 µM was found to be 18.5%. The molecule further yielded an inhibition at 1.25 µM on Aromatase [2] of 32.2%.

`C[C@]12CCC(=O)C=C1C[C@@H](Sc1ccc(I)cc1)[C@@H]1[C@@H]2CC[C@]2(C)C(=O)CC[C@@H]12` came in with an inhibition at 0.25 µM against Aromatase [1] of 45%. Also, the inhibition at 1.25 µM on Aromatase [2] was found to be 83.7%.

For `C[C@]12CCC(=O)C=C1C[C@@H](Sc1cccc(N)c1)[C@@H]1[C@@H]2CC[C@]2(C)C(=O)CC[C@@H]12`, the inhibition at 0.25 µM against Aromatase [1] worked out at 39.9%. On Aromatase [2], this molecule returned an inhibition at 1.25 µM of 73.3%.

As to `C[C@]12CCC(=O)C=C1C[C@@H](Sc1ccc(Br)cc1)[C@@H]1[C@@H]2CC[C@]2(C)C(=O)CC[C@@H]12`, on Aromatase [1], the inhibition at 0.25 µM was determined as 47.3%. On Aromatase [2], 1.25 µM produced 80.8% inhibition.

The record behind these values is ChEMBL document CHEMBL1123018, “7 alpha-substituted derivatives of androstenedione as inhibitors of estrogen biosynthesis” (J Med Chem, 1985).
